The test system of assay [1] is Canis familiaris. As to the kind of experiment: Percent change in heart rate in anesthetized dogs at 0.31 mg/kg. It is filed as functional, Canis lupus familiaris. The essentials:
(§1)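 Acutely instrumented anesthetized dogs, 30 min control period. Drug in saline or dilute HCl/NaOH diluted with saline, given i.v. cumulatively, 0.1 ml/kg over 1 min. Half-log doses 0.01–1.0 mg/kg, 10-30 min between doses. One compound per dog. Heart rate, aortic pressure and LV dP/dtmax recorded as change from preceding baseline. Values are means of two experiments.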

The test system of assay [2] is Canis familiaris. Kind of assay: Percent change in blood pressure in anesthetized dogs at 0.1 mg/kg. It is filed as functional, Canis lupus familiaris. The essentials: as §1
The subject of assay [3] is Canis familiaris. Kind of assay: Percent change in heart rate in anesthetized dogs at 1 mg/kg. In kind it is functional, Canis lupus familiaris. In short, it runs like this: as §1
For assay [4], the system named is Canis familiaris. As to the kind of experiment: Percent change in blood pressure in anesthetized dogs at 0.31 mg/kg. It is filed as functional, Canis lupus familiaris. In short, it runs like this:
as §1

The test system of assay [5] is Canis familiaris. As to the kind of experiment: Percent change in blood pressure in anesthetized dogs at 0.01 mg/kg. It is filed as functional, Canis lupus familiaris. In short, it runs like this:
as §1

Assay [6] deals with Canis familiaris. Kind of assay: Percent change in dP/dtmax was measured in anesthetized dogs at a dose of 0.01 mg/kg. It is filed as functional, Canis lupus familiaris. In short, it runs like this:
as §1

Assay [7] deals with Canis familiaris. Kind of assay: Percent change in heart rate in anesthetized dogs at 0.03 mg/kg. It is filed as functional, Canis lupus familiaris. In short, it runs like this: as §1
Assay [8] has as its system Canis familiaris. Kind of assay: Percent change in dP/dtmax (contractility) in anesthetized dogs at 1 mg/kg. It is filed as functional, Canis lupus familiaris. The essentials:
as §1

Assay [9] deals with Canis familiaris. Kind of assay: Percent change in heart rate in anesthetized dogs at a 0.01 mg/kg. It is filed as functional, Canis lupus familiaris. In short, it runs like this: as §1
For assay [10], the system named is Canis familiaris. Kind of assay: Percent change in heart rate in anesthetized dogs at 0.1 mg/kg. It is filed as functional, Canis lupus familiaris. In short, it runs like this: as §1
Assay [11] relates to Canis familiaris. As to the kind of experiment: Percent change in blood pressure in anesthetized dogs at 0.03 mg/kg. It is filed as functional, Canis lupus familiaris. The essentials: as §1
In assay [12] the test system is Canis familiaris. Kind of assay: Percent change in blood pressure in anesthetized dogs 1 mg/kg. It is filed as functional, Canis lupus familiaris. In short, it runs like this: as §1
For assay [13], the target named is Phosphodiesterase 3 (Cavia porcellus). As to the kind of experiment: Inhibition of guinea pig phosphodiesterase type III.
For assay [14], the system named is Canis familiaris. As to the kind of experiment: Percent change in blood pressure in anesthetized dogs at 1 mg/kg. In kind it is functional, Canis lupus familiaris. The essentials: as §1
Assay [15] has as its system Canis familiaris. Kind of assay: Percent change in heart rate in anesthetized dogs. In kind it is functional, Canis lupus familiaris. In short, it runs like this: as §1
Assay [16] addresses Phosphodiesterase 3 (Cavia porcellus). Kind of assay: Inhibition of guinea pig phosphodiesterase type III. The source holds these as a separate data set.

This note sets out measurements from ChEMBL document CHEMBL1123399, “Cardiotonic agents. 3. Synthesis and biological activity of novel 6-(substituted 1H-imidazol-4(5)-yl)-3(2H)-pyridazinones” (J Med Chem, 1986).

As a reminder, the IC50 is the concentration that inhibits the measured activity by half. A low value points to inhibition by little substance.

Several values for one entry are separate records, joined by “and”; a condition that tells them apart may be missing. Equal values may be shown once.

For the molecule `Oc1ccc(-c2cn(Cc3ccccc3)c(-c3ccccc3)n2)nn1`, the Change in the assay on Canis familiaris [1] was 3%; in the assay on Canis familiaris [2] it was 8%; in the assay on Canis familiaris [3], 8%; in the assay with Canis familiaris [4], 3%; in the assay with Canis familiaris [5], 8.5%; with Canis familiaris [6] it was 21% and 29% and 17% and 28%. The Change is -1% with Canis familiaris [7]; 55% with Canis familiaris [8]; 3% in the assay on Canis familiaris [9]; -1% in the assay with Canis familiaris [10]; 6.5% with Canis familiaris [11]; 2% with Canis familiaris [12].
In the case of `COc1ccc(-c2nc(-c3ccc(O)nn3)cn2C)cc1OC`, the Change in the assay with Canis familiaris [1] is -1%; in the assay with Canis familiaris [2] it was 0%; in the assay with Canis familiaris [3], 0.5%; in the assay with Canis familiaris [4] it was -1%; in the assay with Canis familiaris [5], 0%; with Canis familiaris [6] it was 3.5% and 6% and 4.5% and 5%. The Change is reported as 1% in the assay on Canis familiaris [7]; 13% in the assay with Canis familiaris [8]; 1.5% in the assay with Canis familiaris [9]; -0.5% in the assay with Canis familiaris [10]; 1.5% in the assay with Canis familiaris [11]; -4.5% in the assay with Canis familiaris [14]. Also, in assay [13], the IC50 was 75 µM.
For `Cn1cc(-c2ccc(O)nn2)nc1-c1ccccc1`, the Change in the assay on Canis familiaris [1] is reported as 50.5%; in the assay with Canis familiaris [2], -6.5%; in the assay on Canis familiaris [3] it was 63.5%; with Canis familiaris [4] it was -15.75%; in the assay on Canis familiaris [5], -1.5%; in the assay with Canis familiaris [7] it was 9.5%. Besides, the Change in the assay on Canis familiaris [8] was 186%; in the assay with Canis familiaris [9], 1.5%; in the assay with Canis familiaris [10], 21.5%; in the assay on Canis familiaris [11] it was -0.25%; in the assay with Canis familiaris [14] it was -31.25%.
With `O=C1CCC(c2ccc(-n3ccnc3)cc2)=NN1` [IMAZODAN], the Change with Canis familiaris [1] is 19.2%; in the assay on Canis familiaris [2], -5.3%; in the assay with Canis familiaris [4], -13.2%; with Canis familiaris [5], -0.7%; in the assay with Canis familiaris [7], 5.6%; in the assay with Canis familiaris [9] it was 0%. In addition, the Change with Canis familiaris [15] is 33.8%; in the assay with Canis familiaris [10], 6.2%; in the assay with Canis familiaris [11] it was -4.1%; with Canis familiaris [14], -22.4%.
Regarding `Oc1ccc(-c2ccc(-c3ncc[nH]3)cc2)nn1`, the Change in the assay with Canis familiaris [1] is on record as 30.5%; in the assay on Canis familiaris [2], -26%; in the assay with Canis familiaris [4], -26.5%; with Canis familiaris [5], -1%; with Canis familiaris [7], 12.5%; with Canis familiaris [9] it was 1.5%. Also, the Change was 31.5% in the assay on Canis familiaris [10] and -2.5% in the assay with Canis familiaris [11].
For `Cn1c(C2=NNC(=O)CC2)cnc1-c1ccccc1`, the Change is 5% in the assay on Canis familiaris [1]; 1.5% in the assay on Canis familiaris [2]; 5.5% with Canis familiaris [3]; 0% in the assay on Canis familiaris [4]; 1.75% with Canis familiaris [5]; 7% and 10% and 11% and 16.5% with Canis familiaris [6]. Also, the Change with Canis familiaris [7] was 3.5%; in the assay with Canis familiaris [8] it was 30.5%; with Canis familiaris [9], 3%; in the assay with Canis familiaris [10] it was 4.5%; with Canis familiaris [11], 1.75%; in the assay on Canis familiaris [14], -2.25%. This molecule had an IC50 in assay [13] of 38 µM.
Take `COc1ccc(-c2nc(C3=NNC(=O)CC3)cn2C)cc1OC`: the Change in the assay with Canis familiaris [1] was 5%; in the assay with Canis familiaris [2] it was -0.25%; with Canis familiaris [3], 8.5%; with Canis familiaris [4], 0%; in the assay on Canis familiaris [5], -1%; with Canis familiaris [6] it was 2% and 2.5% and 9.5%. For the same molecule, the Change in the assay with Canis familiaris [7] was 0.5%; with Canis familiaris [8], 0%; in the assay on Canis familiaris [9], 2.5; in the assay on Canis familiaris [10], 1.5%; with Canis familiaris [11], -1.25%; in the assay on Canis familiaris [14] it was 1.5%. This molecule gave a 50% inhibitory concentration (IC50) in assay [16] of 128 µM.
Take `Cn1cc(C2=NNC(=O)CC2)nc1-c1ccccc1`: the Change with Canis familiaris [1] is reported as 34%; with Canis familiaris [2], -11.8%; in the assay with Canis familiaris [3], 29.5%; with Canis familiaris [4] it was -23.2%; in the assay on Canis familiaris [5], -1.2%; with Canis familiaris [7], 13%. Moreover, the Change with Canis familiaris [8] is listed as 95%; in the assay on Canis familiaris [9], 3.5%; in the assay on Canis familiaris [10], 29.5%; in the assay on Canis familiaris [11], -5%; with Canis familiaris [14], -31.8%. The molecule also came in with a 50% inhibitory concentration (IC50) in assay [13] of 12.1 µM.
As to `Cl.O=C1CCC(c2cn(Cc3ccccc3)c(-c3ccccc3)n2)=NN1`, the Change is 18.5% in the assay with Canis familiaris [1]; 0% with Canis familiaris [2]; 8% in the assay on Canis familiaris [3]; -4.5% in the assay with Canis familiaris [4]; 1% in the assay with Canis familiaris [5]; 2.5% and 4.5% and 12.5% and 10.5% with Canis familiaris [6]. Besides, the Change in the assay with Canis familiaris [7] is given as 1.5%; in the assay with Canis familiaris [8] it was 3%; with Canis familiaris [9], 2%; with Canis familiaris [10] it was 19%; in the assay with Canis familiaris [11], -0.5%; in the assay with Canis familiaris [14] it was -4.75%.
As for `Cn1c(-c2ccc(O)nn2)cnc1-c1ccccc1`, the Change in the assay with Canis familiaris [1] is given as -3%; in the assay with Canis familiaris [2] it was -1.75%; in the assay on Canis familiaris [3], -1.5%; with Canis familiaris [4] it was -0.25%; with Canis familiaris [5], 1.5%; in the assay with Canis familiaris [7], -1%. The Change is listed as 17% in the assay on Canis familiaris [8]; -0.5% in the assay with Canis familiaris [9]; -1.5% in the assay on Canis familiaris [10]; 0.75% with Canis familiaris [11]; -2.5% with Canis familiaris [14]. The IC50 in [13] turned out to be 160 µM.
